Assay outcomes as filed in PubChem.
MrgX1 ag = activates human MrgX1 receptor signaling; Q96LB2; MrgX1-HEK293 cells, Fluo-4 calcium fluorescence, agonist mode; hits give high values; B-score at 10 µM; 310,000 compounds, 0.44% hits; AID 588627;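 active means calcium response B-score plate-corrected fluorescence ratio at least 3 library SD, with starting fluorescence B-score inside 5 SD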
Target sequence (Q96LB2 whole entry, looked up): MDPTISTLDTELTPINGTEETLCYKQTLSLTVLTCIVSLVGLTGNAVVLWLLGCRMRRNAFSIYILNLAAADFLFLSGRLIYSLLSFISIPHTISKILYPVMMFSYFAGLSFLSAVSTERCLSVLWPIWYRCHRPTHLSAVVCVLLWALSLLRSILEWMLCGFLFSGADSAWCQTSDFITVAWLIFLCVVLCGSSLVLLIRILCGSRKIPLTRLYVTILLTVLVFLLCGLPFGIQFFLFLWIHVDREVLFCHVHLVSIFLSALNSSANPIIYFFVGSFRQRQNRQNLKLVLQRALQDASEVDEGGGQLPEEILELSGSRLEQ
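Test system: Stable human MrgX1 HEK293 cell line | Schedule: Overnight plating before 1 h dye loading | Read-out basis: Baseline-normalised fluorescence change ratio, B-scored | Detection: Kinetic calcium dye fluorescence, Fluo-4 NW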
RGS4 pot = potentiators or activators of RGS4. B-score at 10 µM. HEK293 M3R/inducible RGS4, carbachol calcium flux Fluo4; hits give low values. 310,000 compounds, 0.92% hits;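 active means B-score of the integrated calcium signal more than 4 SD below the library mean, with starting fluorescence not abnormally high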;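 further: negative B-score means reduced calcium response which marks RGS4 activation or potentiation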
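Assay system: Inducible-RGS4 HEK293 cells carrying M3 receptor | Schedule: Compound preincubation 20 min at room temperature before agonist | Signal: Kinetic calcium fluorescence imaging with Fluo4-AM dye, 2 µM | Read-out basis: B score from integrated fluorescence ratio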
MrgX1 antagonist = antagonists of human MrgX1 receptor. Q96LB2. MRGX1-HEK293 calcium flux, Fluo-4, BAM8-22 antagonism; hits give low values. B-score at 10 µM. 310,000 compounds, 1.3% hits. AID 588676;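 active means calcium-response B-score plate-corrected more than 3 library SD below zero, starting fluorescence within 5 deviations, no agonist response on first addition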;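 further: peak minus trough fluorescence over baseline after final BAM8-22 challenge near maximal dose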
MrgX1 allo act = allosterically activates human MrgX1 receptor signaling | Q96LB2 | 310,000 compounds, 0.63% hits | B-score at 10 µM | MrgX1-HEK293, Fluo-4 calcium flux, FDSS; hits give high values;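 active means plate-corrected calcium response at least 3 library SD above typical, normal starting fluorescence, not activating the receptor alone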;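 further: compound read alongside a low EC10 to EC30 dose of BAM8-22 agonist; peak minus trough fluorescence over baseline measured at the second addition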
RGS4 inh = human RGS4 inhibition. P49798. HEK293 M3R/RGS4 inducible, Fluo-4 calcium flux; hits give high values; triggered by carbachol at its EC20. B-score at 10 µM. 310,000 compounds, 0.45% hits. AID 463165;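 active means B-score, a plate-corrected calcium signal, over three deviations above library mean, with baseline fluorescence within five deviations of library mean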;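 further: RGS4 expression induced by doxycycline in cells with stable M3 receptor; B-score is computed from the integrated fluorescence ratio over baseline after carbachol; higher B-score means a larger calcium signal and so more RGS4 inhibition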
Target sequence (P49798 whole entry, looked up): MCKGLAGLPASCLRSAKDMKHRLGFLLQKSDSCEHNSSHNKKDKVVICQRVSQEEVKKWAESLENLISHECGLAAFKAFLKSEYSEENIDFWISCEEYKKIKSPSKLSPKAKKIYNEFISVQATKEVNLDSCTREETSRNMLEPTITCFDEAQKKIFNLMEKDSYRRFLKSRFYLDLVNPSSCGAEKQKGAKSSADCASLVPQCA
MrgX1 antag conf = confirmation of human MrgX1 receptor antagonists; shares compounds with MrgX1 antagonist; 2,300 compounds, 19% hits; MrgX1-HEK293, BAM8-22 calcium flux, Fluo-4; hits give low values; remaining BAM8-22 calcium response % of control (hits give low values), % at 10 µM;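 active means remaining agonist calcium response no higher than 100% minus 3 SD of agonist-only control wells, with starting fluorescence near control levels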;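 further: agonist BAM8-22 given at a near maximal EC90 to ECmax level; peak minus minimum fluorescence divided by baseline after agonist addition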
HEK293 Ca flux = counter-screen for MrgX1 antagonists: effect in parental HEK293 cells; Fluo-4 calcium fluorescence, FDSS; fluorescence ratio F(max-min)/F0 at 10 µM; AID 624111; shares compounds with MrgX1 antagonist; 4,000 compounds, 2% hits;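 active means duplicate-averaged calcium fluorescence ratio at least three times the standard deviation of buffer wells, a nonspecific response in parental cells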
HEK293 Ca counter = MrgX1 allosteric activator counter-screen hit in parental HEK293 cells. AID 624114. fluorescence ratio F(max-min)/F0 at 10 µM. shares compounds with MrgX1 antagonist. 4,000 compounds, 0.4% hits. parental HEK293 calcium flux, Fluo-4 fluorescence ratio; hits give high values;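 active means calcium fluorescence ratio, averaged over duplicates, at least 3 SD of the buffer-well ratio, meaning a nonspecific response in receptor-free cells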;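 further: untransfected parental HEK293 lacking MrgX1 used as counterscreen for MrgX1 allosteric activators; fluorescence change taken during the second addition on a kinetic imager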
HEK293 Ca cntr2 = activity in parental HEK293 cells lacking MrgX1 receptor; shares compounds with MrgX1 antagonist; Fluo-4 calcium fluorescence (FDSS); hits give high values; fluorescence ratio F(max-min)/F0 at 10 µM; 4,000 compounds, 8.7% hits; AID 624115;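 active means calcium fluorescence ratio at least three times the spread of buffer wells, meaning a non-specific response in parental cells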
* marks the source's active call; other numbers are inactive results; i = inactive; x = not tested or not shown. Sampled rows, rich in hits. Any-hit rate of the full collection: about 3.5%.

SMILES	MrgX1 ag	RGS4 pot	MrgX1 antagonist	MrgX1 allo act	RGS4 inh	MrgX1 antag conf	HEK293 Ca flux	HEK293 Ca counter	HEK293 Ca cntr2
Cc1ccc(S(=O)(=O)N2CCCC2CNC(=O)C(=O)NCc2ccccn2)cc1 (stereo not given)	i	i	-7.1*	i	i	i	i	i	i
O=C(OCC(=O)N1CCCc2ccccc21)c1cc(S(=O)(=O)N2CCOCC2)ccc1Cl	i	i	-4.5*	i	i	i	i	i	i
Cc1cccc(COc2ccccc2C(=O)NC2CCC(O)CC2)c1 (stereo not given)	i	i	-10*	i	i	i	i	i	i
CC(C)c1ccc(NC(=O)CCS(=O)(=O)c2cccc3nonc23)cc1	i	i	i	i	i	x	x	x	x
O=C(Nc1cccnc1)C1CCN(S(=O)(=O)c2ccc(Cl)cc2)CC1	i	i	-7.9*	i	i	i	i	i	i
CCN(CC)S(=O)(=O)c1ccc(C(=O)Nc2cc3oc4ccccc4c3cc2OC)cc1	i	i	-6.8*	i	i	i	i	i	i
Cc1n[nH]c(C)c1CCc1nc2c3ccccc3nc(SCC(=O)Nc3ccccc3F)n2n1	i	i	-7*	i	i	i	i	i	i
O=C(NC1CCCC1)C(c1ccccc1)N(Cc1ccccc1)C(=O)c1csnn1 (stereo not given)	i	i	i	i	i	x	x	x	x
CN1C(C)(C)CCCC1(C)C	i	x	-7*	i	x	77%*	i	i	i
CCCCn1c(SCC(N)=O)nc2ccc(N3CCOCC3)cc2c1=O	i	i	i	i	i	x	x	x	x
COCCN1Cc2cccc(C(=O)Nc3cccnc3)c2C1=O	i	x	i	i	x	x	x	x	x
Nc1c(C(=O)Nc2ccccc2F)sc2nc(-c3ccco3)ccc12	i	i	-5.3*	i	i	78%*	i	i	i
N[C@@H](Cc1ccccc1)C(=O)N1CCC(C(=O)N[C@@H](Cc2c[nH]c3ccccc23)C(=O)O)CC1	i	i	i	i	i	x	x	x	x
CC(C)CN(C(=O)COC(=O)c1nc(Cl)ccc1Cl)c1c(N)n(Cc2ccccc2)c(=O)[nH]c1=O	i	i	i	i	i	x	x	x	x
NC(=O)c1cc2c3ccccc3ccn2c1-c1ccccc1	i	i	-5.7*	i	i	i	i	i	i
Cc1ccc(S(=O)(=O)CCC(=O)NC2CCCC2)cc1	i	i	i	i	i	x	x	x	x
COc1ccc(OC)c2sc(NC(=O)c3ccc(Cl)s3)nc12	i	i	-5*	i	i	i	i	i	i
CCOC(=O)c1ccccc1NC(=O)CSc1ccc(-c2ccccn2)nn1	i	i	i	i	i	x	x	x	x
C=CCSc1nc(N)c(C(=O)Nc2ccccc2OC)cc1C(=O)Nc1ccccc1	i	i	-5.9*	i	i	78%*	i	i	i
CCCNC(=O)CCn1cc(-c2ccc(OC)cc2)nc1-c1ccncc1	i	i	i	i	i	x	x	x	x
c1cncc(-c2nnc3n2N=C(c2cccs2)CS3)c1	i	i	-4.7*	i	i	i	i	i	i
O=S(=O)(NC1CCCCC1N1CCN(c2ccccc2F)CC1)c1ccc(Cl)cc1 (stereo not given)	i	i	-9.6*	i	i	i	i	i	i
CCn1ccc(C(=O)Nc2ncc(C)s2)n1	i	i	-5.4*	i	i	i	i	i	i
NC(=O)C1CCN(c2ncnc3c2c(-c2ccccc2)cn3-c2ccccc2)CC1	i	i	-5.2*	i	i	i	i	i	i
CC(=O)N1N=C(c2cccc(NS(=O)(=O)c3ccc(C)cc3)c2)CC1c1ccco1 (stereo not given)	i	i	i	i	i	x	x	x	x
SMILES	MrgX1 ag	RGS4 pot	MrgX1 antagonist	MrgX1 allo act	RGS4 inh	MrgX1 antag conf	HEK293 Ca flux	HEK293 Ca counter	HEK293 Ca cntr2
COc1cc(C(=O)N/N=C/c2ccc(OC(=O)c3cccc(C)c3)cc2)ccc1O	i	i	i	i	i	x	x	x	x
COc1ccc(CNC(=O)COC(=O)Cc2ccsc2)cc1	i	i	-4.5*	i	i	i	i	i	i
COCCn1c(SCC(=O)N2CC(=O)Nc3ccccc32)nnc1-c1ccoc1C	i	i	-11*	i	i	i	i	i	i
CCC(Sc1nc2ncccc2[nH]1)C(=O)NCCc1ccccc1 (stereo not given)	i	i	-8.7*	i	i	i	i	i	i
CCOC(=O)c1cccc(NC(=O)CSc2nc(N)cc(N)n2)c1	i	i	-7.7*	i	i	i	i	i	i
Cc1c(C(=O)O)sc2nc3n(c(=O)c12)CCCCC3	i	i	i	i	i	x	x	x	x
CCOC(=O)C(C)NC(=O)c1cn(-c2ccc(OC)cc2)c(=O)c2ccccc12 (stereo not given)	i	i	i	i	i	x	x	x	x
N=C1/C(=C\c2ccc(SCc3ccccc3)o2)C(=O)N=C2SC(CC(=O)N3CCOCC3)=NN12	i	i	i	i	i	x	x	x	x
CCOC(=O)c1cc2c3ccccc3n(CC)c2nc1N	i	i	-5.8*	i	i	i	i	i	i
CN(CC(=O)Nc1ccc(F)cc1)C(=O)COC(=O)c1cc(S(=O)(=O)N(C)C)ccc1N1CCCC1	i	i	i	i	i	x	x	x	x
CSc1ccc(NC(=O)N2CC=C(n3c(=O)[nH]c4ccccc43)CC2)cc1	i	i	-4.7*	i	i	i	i	i	i
COc1ccc(CC(C)N2CCN(Cc3ccccc3)CC2)c(OC)c1 (stereo not given)	i	i	-4.5*	i	i	i	i	i	i
Cc1ccc(CNC(=O)C(NS(=O)(=O)c2cccs2)C(C)C)cc1 (stereo not given)	i	i	i	i	i	x	x	x	x
CCc1cc2c(=O)c(-c3nc(C)cs3)coc2cc1OC(C)C(=O)NCCO (stereo not given)	i	i	i	i	i	x	x	x	x
